The subject of data set [1] is INS1. Put plainly: Effect on ATF4 mRNA level in rat INS-1 cells up to 10 uM after 8 hrs by qRT-PCR analysis. In kind it is ADME, cell-based. The conditions noted are these: ins1, 8 h. A digest of the protocol:
(§1)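 INS-1 cells, 4×10^5 per well, were exposed to tunicamycin 0.1 μg/mL with compound or DMSO for 8 h. qRT-PCR for ATF4, CHOP, Bip, GRP94, or spliced XBP1 using splicing-specific primers. Values were normalized to cyclophilin A by ΔΔCt and given as fold over untreated control. Triplicate wells, 3 independent experiments.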

The test system of data set [2] is INS1. Put plainly: Cytotoxicity against rat INS-1 cells assessed as reduction in cell viability up to 10 uM after 3 days by CellTiter-Glo assay. In kind it is cell-based. The conditions noted are these: ins1, 72 h. In outline: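 INS-1 cells, 3×10^3 per well, were given compound or DMSO alone (no tunicamycin) for 72 h. Intracellular ATP was read by luminescence and expressed as fold of untreated cells. Triplicate wells, three independent experiments.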

Data set [3] concerns INS1. The data set is described as follows: Cytoprotective activity against tunicamycin ER stress-induced apoptosis in rat INS-1 cells assessed as inhibition of tunicamycin-induced cleaved caspase3 expression up to 1 uM after 24 hrs by Western blot analysis. In kind it is functional, cell-based. In outline: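 INS-1 cells, 8×10^5 per 60-mm dish, were exposed to tunicamycin 0.1 μg/mL plus compound or DMSO for 24 h. 20 μg lysate protein was run on 7% SDS-PAGE and immunoblotted for cleaved caspase-3 and PARP (1:1000), with α-tubulin as loading control; 3 independent experiments.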
Background: In western blotting, separated proteins are transferred to a membrane and probed.

Data set [4] relates to INS1. The data set is described as follows: Cytoprotective activity against tunicamycin ER stress-induced apoptosis in rat INS-1 cells assessed as TUNEL positive cells at 0.1 to 1 uM after 24 hrs by TUNEL/DAPI-based microscopic analysis (reference value: 7%). In kind it is functional.
Data set [5] has as its system INS1. The data set is described as follows: Protection against tunicamycin ER stress-induced suppression of INS1 mRNA expression in rat INS-1 cells up to 1 uM after 24 hrs by qRT-PCR analysis. It is filed as functional, cell-based. In outline: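 INS-1 cells were exposed to tunicamycin 0.1 μg/mL with compound or DMSO for 24 h. INS1, INS2, PDX1 and MafA mRNA were measured by qRT-PCR and normalized to cyclophilin A by the comparative Ct method. Triplicate wells, 3 independent experiments.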
On the technique in general: In qPCR the cycle at which signal appears reflects the starting amount.

The species named for the next data set is Rattus norvegicus. The data set is described as follows: Inhibition of tunicamycin ER stress-induced IRE1alpha activation in rat INS-1 cells assessed as suppression of tunicamycin-induced increase in XBP1 mRNA levels up to 10 uM after 8 hrs by qRT-PCR analysis. In kind it is cell-based. A digest of the protocol: as §1
For data set [6], the target named is T1, Cyclic AMP-dependent transcription factor ATF-6 alpha (Rattus norvegicus) (UniProt G3V909).
T1 sequence (whole entry): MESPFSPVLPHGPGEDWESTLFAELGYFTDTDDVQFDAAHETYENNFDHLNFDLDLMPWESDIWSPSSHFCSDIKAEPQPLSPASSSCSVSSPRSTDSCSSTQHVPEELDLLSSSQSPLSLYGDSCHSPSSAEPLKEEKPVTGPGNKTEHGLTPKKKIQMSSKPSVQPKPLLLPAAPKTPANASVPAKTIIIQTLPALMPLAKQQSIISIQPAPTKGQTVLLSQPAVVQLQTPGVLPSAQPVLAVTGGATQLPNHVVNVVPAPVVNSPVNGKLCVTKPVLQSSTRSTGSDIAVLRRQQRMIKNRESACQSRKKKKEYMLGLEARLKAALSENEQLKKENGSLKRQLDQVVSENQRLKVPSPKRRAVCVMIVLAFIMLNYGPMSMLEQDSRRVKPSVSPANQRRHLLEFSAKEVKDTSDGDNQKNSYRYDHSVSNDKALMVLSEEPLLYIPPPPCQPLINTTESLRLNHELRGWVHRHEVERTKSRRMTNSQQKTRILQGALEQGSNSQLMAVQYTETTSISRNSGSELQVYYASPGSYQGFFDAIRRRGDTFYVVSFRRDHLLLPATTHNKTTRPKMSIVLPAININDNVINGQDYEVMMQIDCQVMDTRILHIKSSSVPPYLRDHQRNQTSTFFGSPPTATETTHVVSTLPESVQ
The data set is described as follows: Inhibition of tunicamycin ER stress-induced ATF6 activation in rat INS-1 cells assessed as suppression of increase in […] mRNA levels up to 10 uM after 8 hrs by qRT-PCR analysis. It is filed as cell-based. In outline:
as §1

Data set [7] has as its system Mus musculus. Put plainly: Antidiabetic activity in STZ-induced diabetic overnight fasted C57BL/6 mouse model assessed as blood glucose level at 5 mg/kg, ip administrated qd with streptozotocin for 5 days followed by compound administration alone for 2 more weeks measured at 15 mins post last dose relative to control. It is filed as functional, organism-based. A digest of the protocol:
(§2)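 Same STZ/compound i.p. regimen in male C57BL/6 mice, vehicle group as control. Intraperitoneal glucose tolerance test in overnight-fasted mice: glucose 2 g/kg i.p., blood glucose read at set times after the glucose load.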

In data set [8] the test system is Mus musculus. The data set is described as follows: Antidiabetic activity in STZ-induced diabetic overnight fasted C57BL/6 mouse model assessed as blood glucose level at 5 mg/kg, ip administrated qd with streptozotocin for 5 days followed by compound administration alone for 2 more weeks measured at 30 mins post last dose relative to control. It is filed as functional, organism-based. In outline: as §2

Data set [9] concerns Mus musculus. The data set is described as follows: Toxicity in STZ-induced diabetic C57BL/6 mouse model assessed as effect on alpha-cells at 5 mg/kg, ip administrated qd with streptozotocin for 5 days followed by compound administration alone for 2 more weeks by DAPI-staining based confocal microscopic analysis. It is filed as organism-based. Conditions: in vivo, 120 h. A digest of the protocol:
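At the end of treatment in the STZ mouse model, pancreases were formalin-fixed, paraffin-embedded and serially sectioned at 100 μm intervals. Six sections were stained for insulin and glucagon with DAPI counterstain and imaged by confocal microscopy. Insulin-positive cells demarcated islets; total islet area per section and cells per islet were quantified.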

The record followed here is ChEMBL document CHEMBL4038317, “Discovery of a Benzamide Derivative That Protects Pancreatic β-Cells against Endoplasmic Reticulum Stress” (J Med Chem, 2017).

The structures appear in SMILES notation. Activity calls are given as the source filed them. The rule behind the calls is not given here.

As to `O=C(NCc1ccc(C(F)(F)F)cc1)c1cccc(CN2CCCCC2)c1`, the Activity result in the data set on INS1 [1] is reported as “Non-Toxic”; in the data set on INS1 [2], “Non-Toxic”; in the data set with INS1 [4], 0.5%; in the data set on Mus musculus [9], “Non-Toxic”. Also, the inhibition entry (with INS1 [3]; in the data set listed under Rattus norvegicus; in data set [6]) was “Active” each time. The result in the data set on INS1 [5], with Mus musculus [7] and in the data set with Mus musculus [8] was Active.
